The source of these data is ChEMBL document CHEMBL4616603, “Luciferase-based HMG-CoA reductase degradation assay for activity and selectivity profiling of oxy(lano)sterols” (Bioorg Med Chem, 2020).

Format in all cases: cell-based
Assay [1] addresses T1, 3-hydroxy-3-methylglutaryl-coenzyme A reductase (Homo sapiens) (UniProt P04035).
T1 sequence (whole entry): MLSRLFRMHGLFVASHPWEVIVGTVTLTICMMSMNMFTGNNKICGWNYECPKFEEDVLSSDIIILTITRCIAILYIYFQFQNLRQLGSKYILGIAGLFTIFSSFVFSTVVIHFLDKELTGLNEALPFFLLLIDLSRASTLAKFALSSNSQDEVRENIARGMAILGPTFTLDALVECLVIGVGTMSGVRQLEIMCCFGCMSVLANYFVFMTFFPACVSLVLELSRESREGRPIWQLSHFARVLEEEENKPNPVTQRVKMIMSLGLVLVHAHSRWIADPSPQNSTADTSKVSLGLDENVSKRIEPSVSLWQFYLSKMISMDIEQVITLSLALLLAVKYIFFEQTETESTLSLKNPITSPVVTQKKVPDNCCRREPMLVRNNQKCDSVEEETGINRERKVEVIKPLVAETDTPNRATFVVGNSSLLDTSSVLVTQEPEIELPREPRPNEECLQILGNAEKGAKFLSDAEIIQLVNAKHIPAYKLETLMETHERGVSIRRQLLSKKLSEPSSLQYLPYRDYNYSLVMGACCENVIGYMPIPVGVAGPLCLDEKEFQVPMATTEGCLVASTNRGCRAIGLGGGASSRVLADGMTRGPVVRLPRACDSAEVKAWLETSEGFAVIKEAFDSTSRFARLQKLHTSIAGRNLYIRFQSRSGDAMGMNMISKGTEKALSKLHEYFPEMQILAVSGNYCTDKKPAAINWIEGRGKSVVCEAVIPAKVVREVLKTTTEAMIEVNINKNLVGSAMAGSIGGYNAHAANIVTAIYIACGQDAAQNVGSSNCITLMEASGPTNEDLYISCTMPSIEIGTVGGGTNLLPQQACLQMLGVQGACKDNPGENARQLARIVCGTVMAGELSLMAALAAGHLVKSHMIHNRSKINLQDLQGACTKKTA
The assay can be described thus: (§1) Induction of human HMGCR-dCat-ELuc degradation expressed in HEK293 cells assessed as reduction in luciferase activity after 4 hrs by luciferase reporter assay. In a few lines:
(§2)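 HEK293 clone stably expressing HMGCR-dCat-ELuc, kept under 0.4 mg/mL G418 and picked from limiting-dilution clones. Cells exposed to compound for 4 h, then luciferase activity read as a measure of reporter protein level. Compounds came from 10 mM DMSO stocks (ethanol stock for 25HC). SD of triplicate experiments.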

In assay [2] the target is T2, Sterol regulatory element-binding protein 1 (Homo sapiens) (UniProt P36956).
T2 sequence (whole entry): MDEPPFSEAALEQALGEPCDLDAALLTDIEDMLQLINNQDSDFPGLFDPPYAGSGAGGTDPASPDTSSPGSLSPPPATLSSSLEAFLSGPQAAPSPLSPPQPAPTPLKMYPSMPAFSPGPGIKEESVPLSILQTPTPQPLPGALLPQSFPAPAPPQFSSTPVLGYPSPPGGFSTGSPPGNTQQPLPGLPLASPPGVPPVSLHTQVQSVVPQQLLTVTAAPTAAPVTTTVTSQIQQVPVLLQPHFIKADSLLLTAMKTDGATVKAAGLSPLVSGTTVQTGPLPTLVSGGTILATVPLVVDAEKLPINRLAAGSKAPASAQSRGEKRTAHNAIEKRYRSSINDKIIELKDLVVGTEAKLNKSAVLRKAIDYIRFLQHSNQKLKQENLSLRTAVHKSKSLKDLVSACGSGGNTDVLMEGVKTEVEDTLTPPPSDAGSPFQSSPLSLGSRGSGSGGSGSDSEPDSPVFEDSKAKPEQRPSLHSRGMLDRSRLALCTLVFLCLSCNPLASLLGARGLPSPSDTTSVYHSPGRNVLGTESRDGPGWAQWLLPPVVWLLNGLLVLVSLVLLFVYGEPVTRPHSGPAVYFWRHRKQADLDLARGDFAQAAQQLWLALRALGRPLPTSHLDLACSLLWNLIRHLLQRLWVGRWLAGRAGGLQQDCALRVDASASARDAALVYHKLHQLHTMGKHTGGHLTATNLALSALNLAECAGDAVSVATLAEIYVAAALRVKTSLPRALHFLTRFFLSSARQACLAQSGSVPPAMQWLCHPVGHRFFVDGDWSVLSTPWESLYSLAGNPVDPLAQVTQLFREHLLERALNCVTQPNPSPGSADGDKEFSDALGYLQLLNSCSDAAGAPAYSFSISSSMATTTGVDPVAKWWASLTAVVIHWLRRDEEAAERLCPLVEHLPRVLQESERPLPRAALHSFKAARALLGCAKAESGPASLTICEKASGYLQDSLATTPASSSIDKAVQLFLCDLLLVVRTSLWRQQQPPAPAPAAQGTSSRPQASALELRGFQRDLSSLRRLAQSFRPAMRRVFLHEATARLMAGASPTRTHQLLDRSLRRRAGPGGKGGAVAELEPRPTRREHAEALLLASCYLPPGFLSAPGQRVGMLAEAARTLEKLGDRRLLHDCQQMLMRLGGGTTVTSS
Briefly: Inhibition of SREBP (unknown origin) expressed in HEK293 cells assessed as reduction in LDLr promotor activity after 24 hrs by luciferase reporter assay. In a few lines:
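HEK293 cells transiently co-transfected with pGL4-LDLr-luciferase and pCMV-beta-galactosidase. After 24 h the medium was changed to DMEM with 10% LPDS, compounds were added, and culture continued for 24 h. Luciferase was read and normalized to beta-galactosidase activity. Mean ± SD, n = 3.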
(Reporter assays use an easily measured gene product as a stand-in for the process of interest.)

The target of assay [3] is T3, 3-hydroxy-3-methylglutaryl-coenzyme A reductase (Homo sapiens, UniProt P04035).
T3 sequence (P04035 whole entry): T1 sequence (whole entry)
The assay is described as §1. The essentials:
as §2

Assay [4] has as its target T1, 3-hydroxy-3-methylglutaryl-coenzyme A reductase (Homo sapiens). Briefly: Induction of human HMGCR-dCat-ELuc degradation expressed in HEK293 cells assessed as reduction in luciferase activity after 8 hrs by luciferase reporter assay. The essentials:
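Stable HMGCR-dCat-ELuc HEK293 clone (G418 0.4 mg/mL selection) treated for 8 h, then assayed for luciferase activity. In some runs, cells were co-treated with the SQS inhibitor TAK-475 at 10 µM. Mean and SD from biological replicates (n = 4 or 8).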

For assay [5] the target is unchanged. The assay can be described thus: Induction of human HMGCR-dCat-ELuc degradation expressed in HEK293 cells assessed as reduction in luciferase activity measured after 8 hrs in presence of SQS inhibitor TAK-475 by luciferase reporter assay. In a few lines:
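Stable HEK293 HMGCR-dCat-ELuc clone (G418-selected, single clone) was given graded compound concentrations together with 10 µM TAK-475 (SQS inhibitor) for 8 h. The read-out was luciferase activity. Data are mean and SD of biological replicates, n = 4.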

Assay [6] has the same target. The assay can be described thus: Induction of human HMGCR-dCat-ELuc degradation expressed in HEK293 cells assessed as reduction in luciferase activity measured after 8 hrs by luciferase reporter assay. The essentials: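 Stable HEK293 clone expressing HMGCR-dCat-ELuc, selected with 0.4 mg/mL G418 and isolated by limiting dilution. Cells were given graded compound concentrations without TAK-475 for 8 h. HMGCR-dCat-ELuc level was read as luciferase activity. Data are mean and SD.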

Assay [7] has the same target. Briefly: Induction of human HMGCR-dCat-ELuc degradation expressed in HEK293 cells assessed as reduction in luciferase activity at 10 uM measured at <4 hrs in presence of VCP inhibitor CB5083 by luciferase reporter assay. The essentials:
(§3)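 Time-course degradation assay in the stable HMGCR-dCat-ELuc HEK293 line. Compound at 10 µM, alone or together with the VCP inhibitor CB5083 at 10 µM, for the indicated times. Reporter level read by luciferase activity.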

Assay [8] has the same target. Briefly: Induction of human HMGCR-dCat-ELuc degradation expressed in HEK293 cells assessed as reduction in luciferase activity at 10 uM measured at <4 hrs by luciferase reporter assay. The essentials:
as §3

As a reminder, the EC50 is the concentration that produces a half-maximal response.

SMILES strings stand for the structures. The source made the active and inactive calls. No cut-off for these calls is given here.

As for `CC(C)CCC[C@@H](C)[C@H]1CC[C@H]2[C@@H]3C[C@@H](O)[C@@]4(O)C[C@@H](O)CC[C@]4(C)[C@H]3CC[C@]12C`, the result in assay [1] was Active. For the same compound, the inhibition entry in assay [2] is “inactive”.
`C[C@H](CCCC(C)(C)O)[C@H]1CC[C@H]2[C@@H]3CC=C4C[C@@H](O)CC[C@]4(C)[C@H]3CC[C@]12C`: in assay [1], the Activity result is “Dose-dependent effect”. Besides, in assay [3], the EC50 amounted to 630 nM. In assay [2], the inhibition result is “Active”.
For `CC(C)CCC[C@@H](C)[C@H]1CC[C@@]2(C)C3=C(C(=O)C[C@]12C)[C@@]1(C)CC[C@H](O)C(C)(C)[C@@H]1CC3=O`, in assay [1], the result was Active. For the same compound, the inhibition entry in assay [2] was “inactive”.
In the same order, the values of `C[C@H](CCCC(C)(C)O)[C@H]1CC[C@@]2(C)C3=C(CC[C@]12C)[C@@]1(C)CC[C@H](O)C(C)(C)[C@@H]1CC3` are “Active” and “Active”.
In the same order, the values of `C[C@H](CCC(O)C(C)(C)O)[C@H]1CC[C@@]2(C)C3=C(CC[C@]12C)[C@@]1(C)CC[C@H](O)C(C)(C)[C@@H]1CC3` (stereo partly drawn) are “Active” and “Active”.
In the same order, the values of `C[C@H](CCCO)[C@H]1CC[C@@]2(C)C3=C(CC[C@]12C)[C@@]1(C)CC[C@H](O)C(C)(C)[C@@H]1CC3` are “Active” and “inactive”.
Turning to `COc1cccc([C@H]2O[C@H](CC(=O)N3CCC(CC(=O)O)CC3)C(=O)N(CC(C)(C)COC(C)=O)c3ccc(Cl)cc32)c1OC`, the outcome in assay [4] was inactive.
`CC(=O)N1CCN(c2ccc(OCC3COC(Cn4ccnc4)(c4ccc(Cl)cc4Cl)O3)cc2)CC1` (stereo not drawn): the result in assay [5] was inactive. In assay [6], the Activity entry was “Dose-dependent effect”.
As to `CC(C)CCC[C@@H](C)[C@H]1CC[C@H]2[C@@H]3CC=C4C(C)(C)[C@@H](O)CC[C@]4(C)[C@H]3CC[C@]12C`, in assay [1], the outcome was inactive. For the same compound, the inhibition entry in assay [2] was “inactive”.
Turning to `C[C@H](CCCC(C)(C)O)[C@H]1CC[C@H]2[C@@H]3C[C@@H](O)[C@@]4(O)C[C@@H](O)CC[C@]4(C)[C@H]3CC[C@]12C`, the result in assay [1] was Active. Besides, the inhibition entry in assay [2] was “inactive”.
`C[C@H](CCCC(C)(C)O)[C@H]1CC[C@H]2[C@@H]3CCC4=CC(=O)CC[C@]4(C)[C@H]3CC[C@]12C`: the outcome in assay [1] was inactive. The inhibition entry in assay [2] is “Active”.
On to `CC(C)CCC[C@@H](C)[C@H]1CC[C@@]2(C)C3=C(CC[C@]12C)[C@@]1(C)CC[C@H](O)C(C)(C)[C@@H]1CC3`, for which the result in assay [1] was inactive. For the same compound, the inhibition result in assay [2] was “inactive”.
In the case of `CC(C)CCC[C@@H](C)[C@H]1CC[C@H]2[C@@H]3CC=C4C[C@@H](O)CC[C@]4(CO)[C@H]3CC[C@]12C`, the result in assay [1] was inactive. In addition, the inhibition result in assay [2] was “inactive”.
`CC(C)OP(=O)(OC(C)C)C(Cc1cc(C(C)(C)C)c(O)c(C(C)(C)C)c1)P(=O)(OC(C)C)OC(C)C` [APOMINE]: in assay [7], the outcome was inactive. In assay [1], the Activity result is “Dose-dependent effect”. Also, the EC50 in assay [3] is 470 nM. Besides, in assay [8], the result was Active. Further, the inhibition result in assay [2] was “inactive”.
On to `C[C@H](CCC1OC1(C)C)[C@H]1CC[C@@]2(C)C3=C(CC[C@]12C)[C@@]1(C)CC[C@H](O)C(C)(C)[C@@H]1CC3` (stereo partly drawn), for which, in assay [1], the result was Active. Besides, the inhibition result in assay [2] is “Active”.
